Data published in ChEMBL document CHEMBL1152452, “Modifications incorporated in CpG motifs of oligodeoxynucleotides lead to antagonist activity of toll-like receptors 7 and 9” (2009).
Active and inactive are the calls of the source. The calls are words filed in the database; no cut-off is given here.

How the values were obtained:
Mus musculus [1] = assay: Immunostimulatory activity in C57BL/6 mouse assessed as induction of MCP1 level in serum at 2 mg/kg, sc after 2 hrs by Luminex multiplex assay; format: functional, organism-based; parameters: dose 2 mg/kg
Method in brief: (§1)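 Female C57BL/6 mice, 5–6 weeks old, n = 3, received a single 2 mg/kg subcutaneous ODN injection in the right flank. Blood was taken by retro-orbital bleeding 2 h later. Naive mice served as baseline. Representative of three experiments.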

Mus musculus [2] = assay: Immunostimulatory activity in C57BL/6 mouse assessed as induction of IL10 level in serum at 2 mg/kg, sc after 2 hrs by Luminex multiplex assay; format: functional, organism-based; parameters: dose 2 mg/kg; method in brief: as §1
Splenocyte [3] = assay: Immunostimulatory activity in C57BL/6 mouse splenocytes assessed as induction of IL6 secretion at 2 to 10 ug/ml after 24 hrs by sandwich ELISA; format: functional, cell-based
Method in brief: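 C57BL/6 splenocytes (mice 5–8 weeks) at 5 × 10^6 cells/mL in RPMI complete medium. ODNs dissolved in PBS were added and the cells incubated at 37 °C for 24 h. Supernatant IL-12 or IL-6 was measured by sandwich ELISA. Runs were done two or three times, in duplicate per concentration.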

Mus musculus [4] = assay: Immunostimulatory activity in C57BL/6 mouse assessed as inhibition of 5'-CTATCTGACGTTCTCTGT-3'-induced IL12 production in serum at 2 mg/kg, sc administered 24 hrs prior to 5'-CTATCTGACGTTCTCTGT-3' challenge measured after 2 hrs by sandwich ELISA; format: functional; details: C57BL/6, sc, route subcutaneous
Method in brief: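 C57BL/6 mice were pretreated sc in the right flank with 2, 5 or 10 mg/kg ODN. After 24 h, the TLR9 agonist ODN was given at 0.5 mg/kg sc in the left flank. Serum IL-12 was measured by ELISA 2 h later. Representative of two experiments.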

Mus musculus [5] = assay: Immunostimulatory activity in C57BL/6 mouse assessed as inhibition of 5'-CTATCTGACGTTCTCTGT-3'-induced MCP1 production in serum at 2 mg/kg, sc administered 24 hrs prior to 5'-CTATCTGACGTTCTCTGT-3' challenge measured after 2 hrs by Luminex multiplex assay; format: functional, organism-based; parameters: dose 2 mg/kg
Method in brief: (§2)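 C57BL/6 mice received 2 mg/kg ODN sc in one flank. After 24 h, the TLR9 agonist ODN was given at 0.5 mg/kg sc in the opposite flank. Blood was drawn 2 h later and serum cytokines/chemokines were quantified by Luminex multiplex assay. Percent inhibition was taken against the agonist alone. Representative of three experiments.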

Mus musculus [6] = assay: Immunostimulatory activity in C57BL/6 mouse assessed as inhibition of 5'-CTATCTGACGTTCTCTGT-3'-induced MIP-1alpha production in serum at 2 mg/kg, sc administered 24 hrs prior to 5'-CTATCTGACGTTCTCTGT-3' challenge measured after 2 hrs by Luminex multiplex assay; format: functional, organism-based; parameters: dose 2 mg/kg; method in brief: as §2
Mus musculus [7] = assay: Immunostimulatory activity in C57BL/6 mouse assessed as inhibition of 5'-CTATCTGACGTTCTCTGT-3'-induced IL10 production in serum at 2 mg/kg, sc administered 24 hrs prior to 5'-CTATCTGACGTTCTCTGT-3' challenge measured after 2 hrs by Luminex multiplex assay; format: functional, organism-based; parameters: dose 2 mg/kg; method in brief: as §2
Mus musculus [8] = assay: Immunostimulatory activity in C57BL/6 mouse assessed as induction of IL12 level in serum at 2 mg/kg, sc after 2 hrs by sandwich ELISA; format: functional, organism-based; parameters: dose 2 mg/kg; method in brief: as §1
Mus musculus [9] = assay: Immunostimulatory activity in C57BL/6 mouse assessed as induction of TNFalpha level in serum at 2 mg/kg, sc after 2 hrs by Luminex multiplex assay; format: functional, organism-based; parameters: dose 2 mg/kg; method in brief: as §1
Splenocyte [10] = assay: Inhibition of 5'-CTATCTGACGTTCTCTGT-3'-induced IL12 secretion in C57BL/6 mouse splenocytes after 24 hrs by sandwich ELISA; format: functional, cell-based
Method in brief: (§3)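 Splenocytes from 5–8-week C57BL/6 mice, 5 × 10^6 cells/mL in RPMI complete medium, were co-incubated with the TLR9 agonist ODN (1 µg/mL) plus test ODN at 1 or 4 µg/mL, or over a concentration series, at 37 °C for 24 h. Supernatant IL-12 or IL-6 was measured by sandwich ELISA. Runs were done in duplicate, with three independent experiments.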

Splenocyte [11] = assay: Inhibition of 5'-CTATCTGACGTTCTCTGT-3'-induced IL6 secretion in C57BL/6 mouse splenocytes after 24 hrs by sandwich ELISA; format: functional, cell-based; method in brief: as §3

Row | SMILES | Activity (Mus musculus [1]) | Activity (Mus musculus [2]) | Activity (Splenocyte [3]) | inhibition in vivo at 2 mg/kg (Mus musculus [4]) [%] | Activity (Mus musculus [5]) | Activity (Mus musculus [6]) | Activity (Mus musculus [7]) | Activity (Mus musculus [8]) | Activity (Mus musculus [9]) | Activity (Splenocyte [10]) | Activity (Splenocyte [11])
1 | Cc1cn([C@@H]2O[C@H](COP(=O)(S)O[C@H]3C[C@H](n4ccc(N)nc4=O)O[C@@H]3COP(=O)(S)O[C@H]3C[C@H](n4cc(C)c(=O)[nH]c4=O)O[C@@H]3COP(=O)(S)O[C@H]3C[C@H](n4ccc(N)nc4=O)O[C@@H]3COP(=O)(S)O[C@H]3C[C@H](n4cc(C)c(=O)[nH]c4=O)O[C@@H]3COP(=O)(S)O[C@H]3C[C@H](n4cc(C)c(=O)[nH]c4=O)O[C@@H]3COP(=O)(S)O[C@H]3C[C@H](n4cnc5c(=O)[nH]c(N)nc54)O[C@@H]3COP(=O)(S)O[C@H]3C[C@H](n4ccc(N)nc4=O)O[C@@H]3COP(=O)(S)O[C@H]3C[C@H](n4cnc5c(N)ncnc54)O[C@@H]3COP(=O)(S)O[C@H]3C[C@H](n4cnc5c(=O)[nH]c(N)nc54)O[C@@H]3COP(=O)(S)O[C@H]3C[C@H](n4cc(C)c(=O)[nH]c4=O)O[C@@H]3COP(=O)(S)O[C@H]3C[C@H](n4ccc(N)nc4=O)O[C@@H]3COP(=O)(S)O[C@H]3C[C@H](n4cc(C)c(=O)[nH]c4=O)O[C@@H]3COP(=O)(S)O[C@H]3C[C@H](n4cnc5c(N)ncnc54)O[C@@H]3COP(=O)(S)O[C@H]3C[C@H](n4cc(C)c(=O)[nH]c4=O)O[C@@H]3COP(=O)(S)O[C@@H]3C[C@@H](n4ccc(N)nc4=O)O[C@H]3CO)[C@@H](OP(=O)(S)OC[C@H]3O[C@@H](n4cnc5c(=O)[nH]c(N)nc54)C[C@@H]3OP(=O)(S)OC[C@H]3O[C@@H](n4cc(C)c(=O)[nH]c4=O)C[C@@H]3O)[C@H]2O)c(=O)[nH]c1=O (stereo partly drawn) | inactive | inactive | Active | 50 | Active | Active | Active | inactive | inactive |  | 
2 | CO[C@@H]1[C@H](OP(=O)(S)OC[C@H]2O[C@@H](n3cnc4c(=O)[nH]c(N)nc43)C[C@@H]2OP(=O)(S)OC[C@H]2O[C@@H](n3cc(C)c(=O)[nH]c3=O)C[C@@H]2OP(=O)(S)OC[C@H]2O[C@@H](n3cc(C)c(=O)[nH]c3=O)C[C@@H]2OP(=O)(S)OC[C@H]2O[C@@H](n3ccc(N)nc3=O)C[C@@H]2OP(=O)(S)OC[C@H]2O[C@@H](n3cc(C)c(=O)[nH]c3=O)C[C@@H]2OP(=O)(S)OC[C@H]2O[C@@H](n3ccc(N)nc3=O)C[C@@H]2OP(=O)(S)OC[C@H]2O[C@@H](n3cc(C)c(=O)[nH]c3=O)C[C@@H]2OP(=O)(S)OC[C@H]2O[C@@H](n3cnc4c(=O)[nH]c(N)nc43)C[C@@H]2OP(=O)(S)OC[C@H]2O[C@@H](n3cc(C)c(=O)[nH]c3=O)C[C@@H]2O)[C@@H](COP(=O)(S)O[C@H]2C[C@H](n3cnc4c(N)ncnc43)O[C@@H]2COP(=O)(S)O[C@H]2C[C@H](n3cnc4c(=O)[nH]c(N)nc43)O[C@@H]2COP(=O)(S)O[C@H]2C[C@H](n3cc(C)c(=O)[nH]c3=O)O[C@@H]2COP(=O)(S)O[C@H]2C[C@H](n3ccc(N)nc3=O)O[C@@H]2COP(=O)(S)O[C@H]2C[C@H](n3cc(C)c(=O)[nH]c3=O)O[C@@H]2COP(=O)(S)O[C@H]2C[C@H](n3cnc4c(N)ncnc43)O[C@@H]2COP(=O)(S)O[C@H]2C[C@H](n3cc(C)c(=O)[nH]c3=O)O[C@@H]2COP(=O)(S)O[C@H]2C[C@H](n3ccc(N)nc3=O)O[C@@H]2CO)O[C@H]1n1ccc(N)nc1=O (stereo partly drawn) | inactive | inactive | Active | 50 | Active | Active | Active | inactive | inactive |  | 
3 | CO[C@@H]1[C@H](OP(=O)(S)OC[C@H]2O[C@@H](n3cc(C)c(=O)[nH]c3=O)C[C@@H]2OP(=O)(S)OC[C@H]2O[C@@H](n3cc(C)c(=O)[nH]c3=O)C[C@@H]2OP(=O)(S)OC[C@H]2O[C@@H](n3ccc(N)nc3=O)C[C@@H]2OP(=O)(S)OC[C@H]2O[C@@H](n3cc(C)c(=O)[nH]c3=O)C[C@@H]2OP(=O)(S)OC[C@H]2O[C@@H](n3ccc(N)nc3=O)C[C@@H]2OP(=O)(S)OC[C@H]2O[C@@H](n3cc(C)c(=O)[nH]c3=O)C[C@@H]2OP(=O)(S)OC[C@H]2O[C@@H](n3cnc4c(=O)[nH]c(N)nc43)C[C@@H]2OP(=O)(S)OC[C@H]2O[C@@H](n3cc(C)c(=O)[nH]c3=O)C[C@@H]2O)[C@@H](COP(=O)(S)O[C@H]2C[C@H](n3ccc(N)nc3=O)O[C@@H]2COP(=O)(S)O[C@H]2C[C@H](n3cnc4c(N)ncnc43)O[C@@H]2COP(=O)(S)O[C@H]2C[C@H](n3cnc4c(=O)[nH]c(N)nc43)O[C@@H]2COP(=O)(S)O[C@H]2C[C@H](n3cc(C)c(=O)[nH]c3=O)O[C@@H]2COP(=O)(S)O[C@H]2C[C@H](n3ccc(N)nc3=O)O[C@@H]2COP(=O)(S)O[C@H]2C[C@H](n3cc(C)c(=O)[nH]c3=O)O[C@@H]2COP(=O)(S)O[C@H]2C[C@H](n3cnc4c(N)ncnc43)O[C@@H]2COP(=O)(S)O[C@H]2C[C@H](n3cc(C)c(=O)[nH]c3=O)O[C@@H]2COP(=O)(S)O[C@H]2C[C@H](n3ccc(N)nc3=O)O[C@@H]2CO)O[C@H]1n1cnc2c(=O)[nH]c(N)nc21 (stereo partly drawn) | inactive | inactive | Active | 50 | Active | Active | Active | inactive | inactive |  | 
4 | COC1[C@H](n2cc(C)c(N)nc2=O)O[C@H](COP(=O)(S)O[C@H]2C[C@H](n3cnc4c(N)ncnc43)O[C@@H]2COP(=O)(S)O[C@H]2C[C@H](n3cnc4c(=O)[nH]c(N)nc43)O[C@@H]2COP(=O)(S)O[C@H]2C[C@H](n3cc(C)c(=O)[nH]c3=O)O[C@@H]2COP(=O)(S)O[C@H]2C[C@H](n3ccc(N)nc3=O)O[C@@H]2COP(=O)(S)O[C@H]2C[C@H](n3cc(C)c(=O)[nH]c3=O)O[C@@H]2COP(=O)(S)O[C@H]2C[C@H](n3cnc4c(N)ncnc43)O[C@@H]2COP(=O)(S)O[C@H]2C[C@H](n3cc(C)c(=O)[nH]c3=O)O[C@@H]2COP(=O)(S)O[C@H]2C[C@H](n3ccc(N)nc3=O)O[C@@H]2CO)[C@H]1OP(=O)(S)OC[C@H]1O[C@@H](n2cnc3c(=O)[nH]c(N)nc32)C[C@@H]1OP(=O)(S)OC[C@H]1O[C@@H](n2cc(C)c(=O)[nH]c2=O)C[C@@H]1OP(=O)(S)OC[C@H]1O[C@@H](n2cc(C)c(=O)[nH]c2=O)C[C@@H]1OP(=O)(S)OC[C@H]1O[C@@H](n2ccc(N)nc2=O)C[C@@H]1OP(=O)(S)OC[C@H]1O[C@@H](n2cc(C)c(=O)[nH]c2=O)C[C@@H]1OP(=O)(S)OC[C@H]1O[C@@H](n2ccc(N)nc2=O)C[C@@H]1OP(=O)(S)OC[C@H]1O[C@@H](n2cc(C)c(=O)[nH]c2=O)C[C@@H]1OP(=O)(S)OC[C@H]1O[C@@H](n2cnc3c(=O)[nH]c(N)nc32)C[C@@H]1OP(=O)(S)OC[C@H]1O[C@@H](n2cc(C)c(=O)[nH]c2=O)C[C@@H]1O (stereo partly drawn) | inactive | inactive | Active | 50 | Active | Active | Active | inactive | inactive | Dose-dependent effect | Dose-dependent effect
